The source of these data is ChEMBL document CHEMBL1123171, “Synthesis of delta 3-1-methylene-1-carbacephems” (1986).

Assay [1] has as its system Sarcina lutea (ATCC 9341). The assay can be described thus: In vitro antibacterial activity against Sarcina lutea (ATCC 9341).
The next assay has as its system Bacillus subtilis. The assay can be described thus: In vitro antibacterial activity against B. subtilis( NCTC 8236). The class given is functional. An outline of the steps: (§1)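 Agar dilution MIC in diagnostic sensitivity test agar; inoculum 10^5–10^6 cfu/spot applied with a multipoint inoculator. Test compounds were racemic, so reported values are corrected: only one-half of the observed MIC is taken.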

The next assay concerns Staphylococcus aureus. The assay can be described thus: Compound was tested in vitro for the antibacterial activity against Staphylococcus aureus (ATCC 6538P). In kind it is functional. An outline of the steps:
as §1

For the next assay, the system named is Escherichia coli. The assay can be described thus: In vitro antibacterial activity against Escherichia coli (ESS). In kind it is functional. The method, boiled down: as §1

Converted amounts (≈) assume the structure as drawn.

As a reminder, the MIC is the lowest concentration found to suppress growth. `C=C1C2[C@H](NC(=O)COc3ccccc3)C(=O)N2C(C(=O)O)=CC1(C)C` (some centres not stated): the minimum inhibitory concentration (MIC) in assay [1] amounted to 2 µg/mL (≈ 5.61 µM); in the assay with Bacillus subtilis it was 1.5 µg/mL (≈ 4.21 µM); with Staphylococcus aureus, 4 µg/mL (≈ 11.2 µM); against Escherichia coli, 1.5 µg/mL (≈ 4.21 µM).

Take `C=C1C2[C@H](NC(=O)C(N)c3ccccc3)C(=O)N2C(C(=O)O)=CC1(C)C` (some centres not stated): the MIC in assay [1] came to 0.12 µg/mL (≈ 0.338 µM); with Bacillus subtilis it was 1.5 µg/mL (≈ 4.22 µM); against Staphylococcus aureus it was 8 µg/mL (≈ 22.5 µM); in the assay with Escherichia coli it was 5 µg/mL (≈ 14.1 µM).

For the compound `CC1=C(C(=O)O)N2C(=O)[C@@H](NC(=O)[C@H](N)c3ccccc3)[C@H]2SC1` [CEPHALEXIN ANHYDROUS], the MIC amounted to 0.03 µg/mL (≈ 0.0864 µM) in assay [1], 1 µg/mL (≈ 2.88 µM) against Bacillus subtilis, 0.3 µg/mL (≈ 0.864 µM) against Staphylococcus aureus and 1 µg/mL (≈ 2.88 µM) against Escherichia coli.
